From ChEMBL document CHEMBL4400522, “Chikungunya virus inhibition by synthetic coumarin-guanosine conjugates” (Eur J Med Chem, 2019) come the findings set out here.

For data set [1], the system named is Chikungunya virus. In words: Antiviral activity against Chikungunya virus infected in African green monkey Vero E6 cells assessed as reduction in virus-induced cytopathic effect. In kind it is functional, organism-based. The note with it: Vero C1008. (In general: Cytopathic effects are the visible damage that an infection or toxin causes in cultured cells.)
A short description of data set [2]: Selectivity index, ratio of CC50 for African green monkey Vero E6 cells to EC50 for chikungunya virus infected in African green monkey Vero cells. In kind it is toxicity, Vero C1008. The note with it: read-out: Ratio CC50/EC50.
In data set [3] the test system is Chikungunya virus. In words: Antiviral activity against Chikungunya virus 899 infected in African green monkey Vero A cells assessed as inhibition of viral RNA replication by RT-qPCR analysis. The note with it: Chikungunya virus, 899, Vero. In kind it is functional, organism-based. A general note: Real-time PCR tracks product formation cycle by cycle.
The nature of data set [4]: Cytotoxicity against African green monkey Vero A cells by MTS assay. In kind it is cell-based. The note with it: chlorocebus aethiops. In short, it runs like this: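 Host-cell metabolism in Vero subtype A cells was measured by MTS read-out. CC50 is the concentration reducing host-cell metabolism by 50%. It was determined only for selected conjugates.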
Background: Formazan colour is commonly taken as a measure of viable cells.

Data set [5] is described as follows: Selectivity index, ratio of CC50 for African green monkey Vero A cells to EC50 for chikungunya virus 899 infected in African green monkey Vero A cells. In kind it is toxicity. The note with it: read-out: Ratio CC50/EC50.
Data set [6] is described as follows: Lipophilicity, log P of the compound. In kind it is physicochemical. The note with it: octanol/water.
Data set [7] relates to Chikungunya virus. As to the kind of experiment: Antiviral activity against Chikungunya virus infected in African green monkey Vero cells assessed as reduction in virus-induced cytopathic effect after 7 days by MTS assay. In kind it is functional, organism-based. The following applies: 168 h.
The nature of data set [8]: Selectivity index, ratio of CC50 for African green monkey Vero cells to EC50 for chikungunya virus infected in African green monkey Vero E6 cells. In kind it is toxicity, Vero C1008. The following applies: read-out: Ratio CC50/EC50.
Data set [9] in a line: Aqueous solubility of the compound measured per 100 ml. In kind it is physicochemical. The note with it: buffer.

As to `CCN1C(=O)CCSC1c1cc2cc(Cc3ccc4oc(C5SCCC(=O)N5CC)cc4c3)ccc2o1` (stereo unspecified), in the data set on Chikungunya virus [1], the 50% effective concentration (EC50) was found to be 1900 nM. Moreover, in data set [2], the selectivity ratio was determined as 75.

For the molecule `Nc1nc(SCc2cc3cc(Br)ccc3oc2=O)c2nc(SCc3ccccc3)n([C@@H]3O[C@H](CO)[C@@H](O)[C@H]3O)c2n1`, in the data set with Chikungunya virus [3], the 50% effective concentration (EC50) is above 152 µM.

With `Nc1nc2c(nc(SCc3ccccc3)n2[C@@H]2O[C@H](CO)[C@@H](O)[C@H]2O)c(=S)[nH]1`, the EC50 in the data set on Chikungunya virus [3] was above 237 µM.

As for `CSc1nc2c(SCc3cc4cc(Br)ccc4oc3=O)nc(N)nc2n1[C@@H]1O[C@H](CO)[C@@H](O)[C@H]1O`, in the data set on Chikungunya virus [3], the EC50 was above 172 µM.

On to `CSc1nc2c(SCc3cc4cc(C)ccc4oc3=O)nc(N)nc2n1[C@@H]1O[C@H](CO)[C@@H](O)[C@H]1O`, for which the EC50 with Chikungunya virus [3] was above 194 µM.

For `Cc1ccc2oc(=O)c(CSc3nc(N)nc4c3nc(SCc3cc5cc(C)ccc5oc3=O)n4[C@@H]3O[C@H](CO)[C@@H](O)[C@H]3O)cc2c1`, in data set [4], the cytotoxic concentration (CC50) is 81.3 µM. Also, in the data set with Chikungunya virus [3], the concentration for a half-maximal effect (EC50) turned out to be 40.9 µM. Moreover, the selectivity ratio in data set [5] came to 1.98. For the same molecule, the logP in data set [6] is 3.22.

As to `COc1cccc2cc(CSc3nc(N)nc4c3nc(SCc3cc5cccc(OC)c5oc3=O)n4[C@@H]3O[C@H](CO)[C@@H](O)[C@H]3O)c(=O)oc12`, it took 96.5 µM to reach half-maximal cytotoxicity in data set [4] (CC50). Moreover, the EC50 in the data set with Chikungunya virus [3] was 10.3 µM. Further, the selectivity ratio in data set [5] was 9.37. Also, the lipophilicity (logP) in [6] was found to be 2.97.

As to `COc1ccc2oc(=O)c(CSc3nc(N)nc4c3nc(SCc3ccccc3)n4[C@@H]3O[C@H](CO)[C@@H](O)[C@H]3O)cc2c1`, the EC50 with Chikungunya virus [3] was above 164 µM. The logP in data set [6] was determined as 2.78.

On to `Nc1nc(SCc2cc3cc(Br)ccc3oc2=O)c2nc(SCc3cc4cc(Br)ccc4oc3=O)n([C@@H]3O[C@H](CO)[C@@H](O)[C@H]3O)c2n1`, for which the EC50 in the data set on Chikungunya virus [3] is above 124 µM.

For `Nc1nc(SCc2cc3ccccc3oc2=O)c2nc(SCc3ccccc3)n([C@@H]3O[C@H](CO)[C@@H](O)[C@H]3O)c2n1`, the EC50 in the data set with Chikungunya virus [3] was above 173 µM.

On to `C=C(C)[C@@]12OC3(c4ccccc4)O[C@@H]1[C@@H]1[C@@H]4O[C@]4(CO)[C@@H](O)[C@@]4(O)[C@@H](C=C(C)[C@@H]4O)[C@@]1(O3)[C@H](C)[C@@H]2OC(=O)C(C)CCCCCCCC` (stereo partly specified), for which the half-maximal effective concentration (EC50) in the data set with Chikungunya virus [7] was 600 nM. The selectivity ratio in [8] was found to be 71.7.

Take `Nc1nc(SCc2cc3ccccc3oc2=O)c2nc(SCc3cccc4ccccc34)n([C@@H]3O[C@H](CO)[C@@H](O)[C@H]3O)c2n1`: the EC50 with Chikungunya virus [3] is above 159 µM.

Turning to `COc1cccc2cc(CSc3nc(N)nc4c3nc(SC)n4[C@@H]3O[C@H](CO)[C@@H](O)[C@H]3O)c(=O)oc12`, the EC50 in the data set on Chikungunya virus [3] was above 188 µM.

Consider `Nc1nc2c(nc(S)n2[C@@H]2O[C@H](CO)[C@@H](O)[C@H]2O)c(=S)[nH]1`, for which, in the data set with Chikungunya virus [3], the EC50 was above 302 µM. The molecule also gave a lipophilicity (logP) in [6] of -0.13.

`Nc1nc(SCc2cc3cc(F)ccc3oc2=O)c2nc(SCc3cc4cc(F)ccc4oc3=O)n([C@@H]3O[C@H](CO)[C@@H](O)[C@H]3O)c2n1`: the EC50 in the data set on Chikungunya virus [3] is above 146 µM.

As to `CSc1nc2c(SCc3cc4ccccc4oc3=O)nc(N)nc2n1[C@@H]1O[C@H](CO)[C@@H](O)[C@H]1O`, the 50% effective concentration (EC50) in the data set with Chikungunya virus [3] was above 198 µM.

As to `CSc1nc2c(SCc3cc4cc(Cl)ccc4oc3=O)nc(N)nc2n1[C@@H]1O[C@H](CO)[C@@H](O)[C@H]1O`, in the data set with Chikungunya virus [3], the concentration giving a half-maximal response (EC50) was above 186 µM.

In [4], `COc1ccc2oc(=O)c(CSc3nc(N)nc4c3nc(SCc3cccc5ccccc35)n4[C@@H]3O[C@H](CO)[C@@H](O)[C@H]3O)cc2c1` gave a 50% cytotoxic concentration (CC50) above 227 µM. For the same molecule, the EC50 with Chikungunya virus [3] was 13.9 µM. Also, the selectivity ratio in data set [5] was above 16.3. Further, the logP in data set [6] was 3.77.

`Nc1nc2c(nc(SCc3cccc4ccccc34)n2[C@@H]2O[C@H](CO)[C@@H](O)[C@H]2O)c(=S)[nH]1`: the concentration for a half-maximal effect (EC50) in the data set with Chikungunya virus [3] is above 212 µM.

As for `Nc1nc(SCc2cc3ccccc3oc2=O)c2nc(SCc3cc4ccccc4oc3=O)n([C@@H]3O[C@H](CO)[C@@H](O)[C@H]3O)c2n1`, the EC50 in the data set with Chikungunya virus [3] is above 154 µM.

For the molecule `COc1ccc2oc(=O)c(CSc3nc(N)nc4c3nc(SCc3cc5cc(OC)ccc5oc3=O)n4[C@@H]3O[C@H](CO)[C@@H](O)[C@H]3O)cc2c1`, the CC50 in data set [4] is above 212 µM. For the same molecule, the EC50 with Chikungunya virus [3] amounted to 9.9 µM. For the same molecule, the selectivity ratio in data set [5] was above 21.7. The molecule also showed a logP in [6] of 3.01. Also, in data set [9], the solubility was 7.2 mg.

Consider `CSCc1cc2ccccc2oc1=O`, for which, in the data set on Chikungunya virus [3], the half-maximal effective concentration (EC50) was above 485 µM.

Take `Nc1nc(SCc2cc3cc(Cl)ccc3oc2=O)c2nc(SCc3ccccc3)n([C@@H]3O[C@H](CO)[C@@H](O)[C@H]3O)c2n1`: the EC50 in the data set with Chikungunya virus [3] was above 163 µM.

Consider `Nc1nc(SCc2cc3cc(Cl)ccc3oc2=O)c2nc(SCc3cc4cc(Cl)ccc4oc3=O)n([C@@H]3O[C@H](CO)[C@@H](O)[C@H]3O)c2n1`, for which the EC50 in the data set on Chikungunya virus [3] was above 140 µM.

As a reminder, the EC50 is the concentration giving half of the maximal effect. As a reminder, the CC50 is the concentration giving 50% cytotoxicity. In general, logP refers to the decadic logarithm of the partition coefficient of the neutral form, usually between octanol and water.
